# Results published in ChEMBL document CHEMBL1150675, “Chemical constituents of Calophyllum brasiliense. 2. Structure of three new coumarins and cancer chemopreventive activity of 4-substituted coumarins” (J Nat Prod, 2003).
# Tested on: Raji
# Assay: Inhibition of TPA-induced EBV-early antigen activation in human Raji cells assessed as early antigen activation at 32 nmol after 48 hrs relative to control
# Format: cell-based
# Set-up: scale not given: the % may be the effect or the level left
# Conditions: human gammaherpesvirus 4
# How it was run: (§1)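 Raji cells at 10^6 cells/mL are harvested and induced in RPMI 1640/10% FCS with 4 mM n-butyric acid and 32 pmol TPA (20 ng/mL). Compound is added in DMSO at 32, 16, 3.2 or 0.32 nmol (mol ratio to TPA). After 48 h at 37 °C, EA-positive cells are counted blind (≥500 cells) as % versus TPA-only control ± SD. IC50 is the mol ratio to TPA giving 50% inhibition.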
row,Compound,Activity
1,CCC(C)C(=O)c1c(O)c2c(c3c(-c4ccccc4)cc(=O)oc13)OC(C(C)(C)O)C2 (centres undefined) [BRASIMARIN B],0%
2,C/C=C(\C)C(=O)c1c(OC)c2c(c3c(CCC)cc(=O)oc13)OC(C)(C)C=C2,0%
3,CC1=C(/C=C/C(C)=C/C=C/C(C)=C/C=C/C=C(C)/C=C/C=C(C)/C=C/C2=C(C)CCCC2(C)C)C(C)(C)CCC1 [BETA CAROTENE],9.1%
4,CC1(C)C=Cc2c(O)c(C(=O)c3ccccc3)c3oc(=O)cc(-c4ccccc4)c3c2O1 [CALANONE],0%
5,CC(C)=CCc1c2c(c3oc(=O)cc(-c4ccccc4)c3c1O)C(=O)[C@H](C)[C@@H](C)O2 [BRASIMARIN C],0%

# Tested on: not listed separately
# Assay: Cytotoxicity against human Raji cells assessed as cell viability at 0.32 nmol after 48 hrs by trypan blue staining
# Format: cell-based
# Conditions: read-out: Activity
# How it was run: (§2)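 Raji cells grown to 106 cells/mL, pelleted and resuspended in RPMI 1640 with 10% FCS plus 4 mM n-butyric acid and 32 pmol TPA (20 ng/mL in DMSO), with test compound in DMSO (32, 16, 3.2 or 0.32 nmol; 1000–10 mol ratio/TPA). Viability counted after 48 h at 37 °C by hemocytometer with Trypan Blue; at least 60% survival required.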
row,Compound,"viability at 48 h, 0.32 nmol"
1,CCC(C)C(=O)c1c(O)c2c(c3c(-c4ccccc4)cc(=O)oc13)OC(C(C)(C)O)C2 (centres undefined) [BRASIMARIN B],> 80%
2,C/C=C(\C)C(=O)c1c(OC)c2c(c3c(CCC)cc(=O)oc13)OC(C)(C)C=C2,> 80%
3,CC1(C)C=Cc2c(O)c(C(=O)c3ccccc3)c3oc(=O)cc(-c4ccccc4)c3c2O1 [CALANONE],> 80%
4,CC(C)=CCc1c2c(c3oc(=O)cc(-c4ccccc4)c3c1O)C(=O)[C@H](C)[C@@H](C)O2 [BRASIMARIN C],> 80%

# Tested on: Raji
# Assay: Inhibition of TPA-induced EBV-early antigen activation in human Raji cells assessed as early antigen activation at 16 nmol after 48 hrs relative to control
# Format: cell-based
# Set-up: scale not given: the % may be the effect or the level left
# Conditions: human gammaherpesvirus 4
# How it was run: as §1
row,Compound,Activity
1,CCC(C)C(=O)c1c(O)c2c(c3c(-c4ccccc4)cc(=O)oc13)OC(C(C)(C)O)C2 (centres undefined) [BRASIMARIN B],32.6%
2,C/C=C(\C)C(=O)c1c(OC)c2c(c3c(CCC)cc(=O)oc13)OC(C)(C)C=C2,19.5%
3,CC1(C)C=Cc2c(O)c(C(=O)c3ccccc3)c3oc(=O)cc(-c4ccccc4)c3c2O1 [CALANONE],32.3%
4,CC(C)=CCc1c2c(c3oc(=O)cc(-c4ccccc4)c3c1O)C(=O)[C@H](C)[C@@H](C)O2 [BRASIMARIN C],33.3%

# Tested on: not listed separately
# Assay: Cytotoxicity against human Raji cells assessed as cell viability at 32 nmol after 48 hrs by trypan blue staining
# Format: cell-based
# Conditions: read-out: Activity
# How it was run: as §2
row,Compound,"viability at 48 h, 32 nmol"
1,CCC(C)C(=O)c1c(O)c2c(c3c(-c4ccccc4)cc(=O)oc13)OC(C(C)(C)O)C2 (centres undefined) [BRASIMARIN B],70%
2,C/C=C(\C)C(=O)c1c(OC)c2c(c3c(CCC)cc(=O)oc13)OC(C)(C)C=C2,60%
3,CC1(C)C=Cc2c(O)c(C(=O)c3ccccc3)c3oc(=O)cc(-c4ccccc4)c3c2O1 [CALANONE],70%
4,CC(C)=CCc1c2c(c3oc(=O)cc(-c4ccccc4)c3c1O)C(=O)[C@H](C)[C@@H](C)O2 [BRASIMARIN C],70%

# Tested on: not listed separately
# Assay: Inhibition of TPA-induced EBV-early antigen activation in human Raji cells assessed as early antigen activation after 48 hrs relative to control
# Format: cell-based, human gammaherpesvirus 4
# Conditions: not given
# How it was run: as §1
row,IC50,Compound
1,342 molar ratio,CCC(C)C(=O)c1c(O)c2c(c3c(-c4ccccc4)cc(=O)oc13)OC(C(C)(C)O)C2 (centres undefined) [BRASIMARIN B]
2,268 molar ratio,C/C=C(\C)C(=O)c1c(OC)c2c(c3c(CCC)cc(=O)oc13)OC(C)(C)C=C2
3,400 molar ratio,CC1=C(/C=C/C(C)=C/C=C/C(C)=C/C=C/C=C(C)/C=C/C=C(C)/C=C/C2=C(C)CCCC2(C)C)C(C)(C)CCC1 [BETA CAROTENE]
4,347 molar ratio,CC1(C)C=Cc2c(O)c(C(=O)c3ccccc3)c3oc(=O)cc(-c4ccccc4)c3c2O1 [CALANONE]
5,348 molar ratio,CC(C)=CCc1c2c(c3oc(=O)cc(-c4ccccc4)c3c1O)C(=O)[C@H](C)[C@@H](C)O2 [BRASIMARIN C]

# Tested on: not listed separately
# Assay: Cytotoxicity against human Raji cells assessed as cell viability at 16 nmol after 48 hrs by trypan blue staining
# Format: cell-based
# Conditions: read-out: Activity
# How it was run: as §2
row,Compound,"viability at 48 h, 16 nmol"
1,CCC(C)C(=O)c1c(O)c2c(c3c(-c4ccccc4)cc(=O)oc13)OC(C(C)(C)O)C2 (centres undefined) [BRASIMARIN B],> 80%
2,C/C=C(\C)C(=O)c1c(OC)c2c(c3c(CCC)cc(=O)oc13)OC(C)(C)C=C2,> 80%
3,CC1(C)C=Cc2c(O)c(C(=O)c3ccccc3)c3oc(=O)cc(-c4ccccc4)c3c2O1 [CALANONE],> 80%
4,CC(C)=CCc1c2c(c3oc(=O)cc(-c4ccccc4)c3c1O)C(=O)[C@H](C)[C@@H](C)O2 [BRASIMARIN C],> 80%

# Tested on: Raji
# Assay: Inhibition of TPA-induced EBV-early antigen activation in human Raji cells assessed as early antigen activation at 0.32 nmol after 48 hrs relative to control
# Format: cell-based
# Set-up: scale not given: the % may be the effect or the level left
# Conditions: human gammaherpesvirus 4
# How it was run: as §1
row,Compound,Activity
1,CCC(C)C(=O)c1c(O)c2c(c3c(-c4ccccc4)cc(=O)oc13)OC(C(C)(C)O)C2 (centres undefined) [BRASIMARIN B],92.5%
2,C/C=C(\C)C(=O)c1c(OC)c2c(c3c(CCC)cc(=O)oc13)OC(C)(C)C=C2,90.8%
3,CC1=C(/C=C/C(C)=C/C=C/C(C)=C/C=C/C=C(C)/C=C/C=C(C)/C=C/C2=C(C)CCCC2(C)C)C(C)(C)CCC1 [BETA CAROTENE],100%
4,CC1(C)C=Cc2c(O)c(C(=O)c3ccccc3)c3oc(=O)cc(-c4ccccc4)c3c2O1 [CALANONE],93.3%
5,CC(C)=CCc1c2c(c3oc(=O)cc(-c4ccccc4)c3c1O)C(=O)[C@H](C)[C@@H](C)O2 [BRASIMARIN C],93.8%

# Tested on: Raji
# Assay: Inhibition of TPA-induced EBV-early antigen activation in human Raji cells assessed as early antigen activation at 3.2 nmol after 48 hrs relative to control
# Format: cell-based
# Set-up: scale not given: the % may be the effect or the level left
# Conditions: human gammaherpesvirus 4
# How it was run: as §1
row,Compound,Activity
1,CCC(C)C(=O)c1c(O)c2c(c3c(-c4ccccc4)cc(=O)oc13)OC(C(C)(C)O)C2 (centres undefined) [BRASIMARIN B],71.6%
2,C/C=C(\C)C(=O)c1c(OC)c2c(c3c(CCC)cc(=O)oc13)OC(C)(C)C=C2,62.5%
3,CC1(C)C=Cc2c(O)c(C(=O)c3ccccc3)c3oc(=O)cc(-c4ccccc4)c3c2O1 [CALANONE],73.1%
4,CC(C)=CCc1c2c(c3oc(=O)cc(-c4ccccc4)c3c1O)C(=O)[C@H](C)[C@@H](C)O2 [BRASIMARIN C],70.2%

# Tested on: not listed separately
# Assay: Cytotoxicity against human Raji cells assessed as cell viability at 3.2 nmol after 48 hrs by trypan blue staining
# Format: cell-based
# Conditions: read-out: Activity
# How it was run: as §2
row,Compound,"viability at 48 h, 3.2 nmol"
1,CCC(C)C(=O)c1c(O)c2c(c3c(-c4ccccc4)cc(=O)oc13)OC(C(C)(C)O)C2 (centres undefined) [BRASIMARIN B],> 80%
2,C/C=C(\C)C(=O)c1c(OC)c2c(c3c(CCC)cc(=O)oc13)OC(C)(C)C=C2,> 80%
3,CC1(C)C=Cc2c(O)c(C(=O)c3ccccc3)c3oc(=O)cc(-c4ccccc4)c3c2O1 [CALANONE],> 80%
4,CC(C)=CCc1c2c(c3oc(=O)cc(-c4ccccc4)c3c1O)C(=O)[C@H](C)[C@@H](C)O2 [BRASIMARIN C],> 80%
